# Data: ChEMBL document CHEMBL1141165, “Novel 8-substituted dipyridodiazepinone inhibitors with a broad-spectrum of activity against HIV-1 strains resistant to non-nucleoside reverse transcriptase inhibitors” (J Med Chem, 2005)
# What was measured:
# [1] = molecular target: T1, Human immunodeficiency virus type 1 reverse transcriptase (Human immunodeficiency virus 1, UniProt Q72547, K103N/Y181C); test: Effective concentration towards HIV-1 K103N/Y181C mutant reverse transcriptase activity by 50% measured in cellular assay
# Summary of the method: (§1)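 C8166 T-lymphocytes infected at MOI 0.001 with HIV-1 carrying wild-type or mutant RT, then grown 3 days with serial compound dilutions in RPMI 1640 + 10% FBS, 10 μg/mL gentamycin, 10 μM β-mercaptoethanol (also the diluent). Supernatant pooled from eight replica wells; extracellular p24 measured by HIV-1 p24 antigen kit.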
# [2] = molecular target: T1, Human immunodeficiency virus type 1 reverse transcriptase; test: Inhibitory activity of compound dissolved in DMSO was determined against HIV-1 (K103N/Y181C) mutant reverse transcriptase (1-2 nM) by using [3H]-dGTP (71 nM) as substrate, 50 mM Tris/HCl buffer, pH 7.8, incubated for 1 hr at 37 degrees C
# Summary of the method: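 RT at ≈3 nM preincubated 15 min at room temperature with inhibitor, then substrate added. Final mix: 50 mM Tris/HCl pH 7.8, 60 mM NaCl, 2 mM MgCl2, 6 mM DTT, 2 mM GSH, 0.02% Chaps, 3% DMSO, 179 nM poly rC, 18 nM biotin-dG15, 288 nM dGTP, 71 nM 3H-dGTP, 1–2 nM enzyme, inhibitor 10 μM–0.5 nM. Reaction 1 h at 37 °C, quenched with EDTA plus streptavidin SPA beads, CsCl added, scintillation counted.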
# [3] = molecular target: T2, Human immunodeficiency virus type 1 reverse transcriptase (Human immunodeficiency virus 1, UniProt Q72547); test: Inhibitory activity of compound dissolved in DMSO was determined against HIV-1 wild type reverse transcriptase (1-2 nM) by using [3H]dGTP (71 nM) as substrate, 50 mM Tris/HCl buffer, pH 7.8, incubated for 1 h at 37 degrees C
# Summary of the method: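 Wild-type RT preincubated 15 min at room temperature with inhibitor. Final reaction: Tris/HCl 50 mM pH 7.8, NaCl 60 mM, MgCl2 2 mM, DTT 6 mM, GSH 2 mM, Chaps 0.02%, DMSO 3%, poly rC 179 nM, biotin-dG15 18 nM, dGTP 288 nM, 3H-dGTP 71 nM, enzyme 1–2 nM, inhibitor 10 μM–0.5 nM. Run 1 h at 37 °C, EDTA-quenched, read with streptavidin SPA beads.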
# [4] = molecular target: T2, Human immunodeficiency virus type 1 reverse transcriptase; test: Effective concentration towards HIV-1 wild type reverse transcriptase activity by 50% measured in cellular assay
# Summary of the method: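 C8166 T-lymphocytes infected at MOI 0.001 with wild-type HIV-1, then cultured 3 days with serial compound dilutions in RPMI 1640 containing 10% FBS, gentamycin and 10 μM β-mercaptoethanol. Supernatants pooled from eight replicate wells. Extracellular p24 measured by antigen immunoassay.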
# C8166 [5] = test: Inhibition of HIV replication in T-lymphocyte cell line C8166 infected with V106A mutant reverse transcriptase upon incubation with the compound for 3 days; assay type: functional, Homo sapiens; summary of the method: as §1
# C8166 [6] = test: Inhibition of HIV replication in T-lymphocyte cell line C8166 infected with Y188L mutant reverse transcriptase upon incubation with the compound for 3 days; assay type: functional, Homo sapiens; summary of the method: as §1
# C8166 [7] = test: Inhibition of HIV replication in T-lymphocyte cell line C8166 infected with K103N/L100I mutant reverse transcriptase upon incubation with the compound for 3 days; assay type: functional, Homo sapiens; summary of the method: as §1
# C8166 [8] = test: Inhibition of HIV replication in T-lymphocyte cell line C8166 infected with K103N/P225H mutant reverse transcriptase upon incubation with the compound for 3 days; assay type: functional, Homo sapiens; summary of the method: as §1
# C8166 [9] = test: Inhibition of HIV replication in T-lymphocyte cell line C8166 infected with K103N/V108I mutant reverse transcriptase upon incubation with the compound for 3 days; assay type: functional, Homo sapiens; summary of the method: as §1
# Caco-2 = test: Caco-2 permeability upon incubation at 37 degrees C for 180 minutes; assay type: functional, Homo sapiens
# Summary of the method: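 Cells grown on 12-well Transwell membranes and exposed to test solution for 180 min at 37 °C. Receiving-side (basolateral, A to B) samples analysed by HPLC. Apparent permeability = (ΔQ/Δt)/(A·C0), where ΔQ/Δt is the transport rate, A the monolayer area and C0 the initial donor concentration.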
# in vitro = details: male, human, liver microsomes
# [10] = Clearance is determined in rat after intravenous administration at 1 mg/kg; assay type: ADME, organism-based; set-up: dose 1 mg/kg, route intravenous; details: in vivo
# Summary of the method: (§2)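 Intravenous bolus at 1 mg/kg to overnight-fasted male Sprague-Dawley rats, beagle dogs or rhesus monkeys. Vehicle: N,N-dimethylacetamide/0.9% aqueous NaCl (30:70). Animals restrained during sampling. Plasma extracts analysed by HPLC. Parameters derived by noncompartmental analysis.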
# Cytochrome P450 3A4 [11] = molecular target: T3, Cytochrome P450 3A4 (Homo sapiens, UniProt P08684); test: Inhibitory concentration (1.5 mM) against human CYP450 3A4 dissolved in acetonitrile/methanol using 7-Benzyloxy-quinoline (BQ) as fluorogenic substrate
# Cytochrome P450 1A2 = molecular target: T4, Cytochrome P450 1A2 (Homo sapiens, UniProt P05177); test: Inhibitory concentration (1.5 mM) against human CYP450 1A2 dissolved in acetonitrile/methanol
# T4 sequence (P05177 whole entry): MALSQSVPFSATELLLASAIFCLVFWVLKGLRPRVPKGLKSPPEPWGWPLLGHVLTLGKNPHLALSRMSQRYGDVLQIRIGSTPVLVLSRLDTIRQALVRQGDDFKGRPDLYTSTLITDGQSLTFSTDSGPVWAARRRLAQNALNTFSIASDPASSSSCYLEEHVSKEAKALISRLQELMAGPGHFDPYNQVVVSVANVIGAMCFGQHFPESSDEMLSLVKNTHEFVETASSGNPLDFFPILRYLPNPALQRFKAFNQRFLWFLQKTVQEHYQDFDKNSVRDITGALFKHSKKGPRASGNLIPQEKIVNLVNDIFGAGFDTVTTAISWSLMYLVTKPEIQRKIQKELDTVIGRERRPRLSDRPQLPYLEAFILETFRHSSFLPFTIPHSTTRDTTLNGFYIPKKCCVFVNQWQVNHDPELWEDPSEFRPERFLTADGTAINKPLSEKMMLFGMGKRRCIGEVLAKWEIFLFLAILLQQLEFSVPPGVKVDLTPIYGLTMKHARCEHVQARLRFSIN
# Cytochrome P450 2D6 = Cytochrome P450 2D6 (Homo sapiens, UniProt P10635); test: Inhibitory concentration (1.5 mM) against human CYP450 2D6 dissolved in acetonitrile/methanol
# Cytochrome P450 2C19 = Cytochrome P450 2C19 (Homo sapiens, UniProt P33261); test: Inhibitory concentration (1.5 mM) against human CYP450 2C19 dissolved in acetonitrile/methanol
# [12] = Half-life is determined in dog after intravenous administration 1 mg/kg; assay type: ADME, organism-based, Canis lupus familiaris; set-up: dose 1 mg/kg, route intravenous; details: in vivo; summary of the method: as §2
# [13] = Half-life is determined in rat after intravenous administration at 1 mg/kg; assay type: ADME, organism-based; set-up: dose 1 mg/kg, route intravenous; details: in vivo; summary of the method: as §2
# [14] = Steady state volume of distribution is determined in dog after intravenous administration 1 mg/kg; assay type: ADME, organism-based, Canis lupus familiaris; set-up: dose 1 mg/kg, route intravenous; details: in vivo, read-out: Vss; summary of the method: as §2
# [15] = Steady state volume of distribution in rat after intravenous administration 1 mg/kg; assay type: ADME, organism-based; set-up: dose 1 mg/kg, route intravenous; details: in vivo, read-out: Vss; summary of the method: as §2
# [16] = Clearance is determined in dog after intravenous administration at 1 mg/kg; assay type: ADME, organism-based, Canis lupus familiaris; set-up: dose 1 mg/kg, route intravenous; details: in vivo; summary of the method: as §2
# [17] = Half-life is determined in monkey after intravenous administration at 1 mg/kg; assay type: ADME, organism-based; set-up: dose 1 mg/kg, route intravenous; details: cercopithecidae, in vivo; summary of the method: as §2
# [18] = Clearance is determined in monkey after intravenous administration 1 mg/kg; assay type: ADME, organism-based; set-up: dose 1 mg/kg, route intravenous; details: cercopithecidae, in vivo; summary of the method: as §2
# [19] = Steady state volume of distribution is determined in monkey after intravenous administration at 1 mg/kg; assay type: ADME, organism-based; set-up: dose 1 mg/kg, route intravenous; details: cercopithecidae, in vivo, read-out: Vss; summary of the method: as §2
# Cytochrome P450 3A4 [20] = molecular target: T3, Cytochrome P450 3A4
# Cytochrome P450 2C9 = Cytochrome P450 2C9 (Homo sapiens, UniProt P11712)
# [21] = Bioavailability is determined in dog after oral administration 5 mg/kg; details: in vivo
# [22] = Area under curve is determined in dog after oral administration 5 mg/kg; details: in vivo
# [23] = Bioavailability is determined in rat after oral administration at 5 mg/kg; details: in vivo
# [24] = Area under curve is determined in rat after oral administration at 5 mg/kg; details: in vivo
# [25] = Concentration maximum is determined in dog after oral administration 5 mg/kg; details: in vivo
# [26] = Bioavailability is determined in monkey after oral administration at 5 mg/kg; details: cercopithecidae, in vivo
# [27] = Area under curve is determined in monkey after oral administration at 5 mg/kg; details: cercopithecidae, in vivo
# [28] = Concentration maximum is determined in rat after oral administration at 5 mg/kg; details: in vivo
# [29] = Maximum concentration is determined in monkey after oral administration at 5 mg/kg; details: cercopithecidae, in vivo
# T3 sequence (P08684 whole entry): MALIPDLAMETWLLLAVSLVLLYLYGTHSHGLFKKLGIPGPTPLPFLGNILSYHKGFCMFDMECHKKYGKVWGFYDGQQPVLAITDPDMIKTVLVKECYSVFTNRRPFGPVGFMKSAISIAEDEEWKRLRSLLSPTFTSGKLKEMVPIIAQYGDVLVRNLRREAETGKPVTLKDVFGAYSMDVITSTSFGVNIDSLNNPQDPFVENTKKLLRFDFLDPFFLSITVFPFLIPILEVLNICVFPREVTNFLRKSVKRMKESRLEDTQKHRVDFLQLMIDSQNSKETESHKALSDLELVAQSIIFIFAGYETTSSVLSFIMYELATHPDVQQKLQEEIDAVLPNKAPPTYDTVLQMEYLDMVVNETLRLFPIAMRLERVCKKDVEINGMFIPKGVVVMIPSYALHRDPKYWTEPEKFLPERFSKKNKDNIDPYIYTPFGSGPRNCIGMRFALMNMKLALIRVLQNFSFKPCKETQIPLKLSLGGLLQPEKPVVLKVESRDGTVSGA
# Chain of Cytochrome P450 2C9 (P11712 whole entry): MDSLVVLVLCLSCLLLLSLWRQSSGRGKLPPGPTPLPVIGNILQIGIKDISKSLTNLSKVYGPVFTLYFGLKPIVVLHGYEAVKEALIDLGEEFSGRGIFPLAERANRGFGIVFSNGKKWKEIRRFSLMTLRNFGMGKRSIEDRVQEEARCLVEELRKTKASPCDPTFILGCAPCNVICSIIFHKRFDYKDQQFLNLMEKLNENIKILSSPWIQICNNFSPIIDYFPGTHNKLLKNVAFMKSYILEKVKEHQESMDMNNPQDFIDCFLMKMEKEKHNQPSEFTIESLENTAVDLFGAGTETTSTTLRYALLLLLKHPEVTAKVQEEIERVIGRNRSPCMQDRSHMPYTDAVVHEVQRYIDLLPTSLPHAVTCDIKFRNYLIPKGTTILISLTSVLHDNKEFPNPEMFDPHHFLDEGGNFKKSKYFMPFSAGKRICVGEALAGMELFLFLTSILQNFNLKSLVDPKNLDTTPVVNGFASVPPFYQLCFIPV
# Chain of Cytochrome P450 2D6 (P10635 whole entry): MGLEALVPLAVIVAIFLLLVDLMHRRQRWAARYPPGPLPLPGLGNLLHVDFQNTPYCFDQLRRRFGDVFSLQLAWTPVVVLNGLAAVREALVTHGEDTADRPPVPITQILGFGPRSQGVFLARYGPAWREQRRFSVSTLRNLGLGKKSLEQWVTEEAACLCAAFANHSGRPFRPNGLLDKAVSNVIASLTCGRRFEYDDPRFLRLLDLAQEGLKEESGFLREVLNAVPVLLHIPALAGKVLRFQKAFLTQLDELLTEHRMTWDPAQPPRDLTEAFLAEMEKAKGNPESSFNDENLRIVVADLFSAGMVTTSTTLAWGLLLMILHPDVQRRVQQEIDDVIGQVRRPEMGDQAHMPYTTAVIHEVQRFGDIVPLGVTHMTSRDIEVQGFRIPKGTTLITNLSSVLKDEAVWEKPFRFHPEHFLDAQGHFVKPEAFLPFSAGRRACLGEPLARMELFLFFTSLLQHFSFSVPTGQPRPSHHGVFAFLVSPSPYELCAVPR
# Chain of Cytochrome P450 2C19 (P33261 whole entry): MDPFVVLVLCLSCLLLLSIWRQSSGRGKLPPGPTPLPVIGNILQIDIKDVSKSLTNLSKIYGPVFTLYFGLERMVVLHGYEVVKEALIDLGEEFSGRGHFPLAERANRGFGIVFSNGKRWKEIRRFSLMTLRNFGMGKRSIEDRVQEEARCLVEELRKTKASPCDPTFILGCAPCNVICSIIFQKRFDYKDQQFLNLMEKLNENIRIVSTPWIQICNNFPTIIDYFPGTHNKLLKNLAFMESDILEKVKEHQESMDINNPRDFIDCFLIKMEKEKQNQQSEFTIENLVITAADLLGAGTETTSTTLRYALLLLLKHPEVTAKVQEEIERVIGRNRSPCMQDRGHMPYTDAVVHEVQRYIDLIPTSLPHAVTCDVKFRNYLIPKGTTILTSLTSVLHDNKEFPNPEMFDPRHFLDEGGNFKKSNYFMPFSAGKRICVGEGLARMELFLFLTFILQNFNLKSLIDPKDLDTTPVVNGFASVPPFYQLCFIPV
structure (smiles),measurement,setting,value
CCN1c2ncc(CCOc3ccc(C(=O)O)cc3C)cc2C(=O)N(C)c2ccc(Cl)nc21,EC50,[1],8.1 nM
same,IC50,[2],64 nM
same,IC50,[3],10 nM
same,EC50,[4],1.6 nM
CCc1cc(C(=O)O)ccc1OCCc1cnc2c(c1)C(=O)N(C)c1cccnc1N2CC,EC50,[1],24 nM
same,IC50,[2],430 nM
same,IC50,[3],19 nM
same,EC50,[4],2.2 nM
CCN1c2ncc(CCOc3cccc4c(C(=O)O)cccc34)cc2C(=O)N(C)c2cccnc21,IC50,[2],550 nM
same,IC50,[3],60 nM
CCN1c2ncc(CCOc3ccc(C(=O)O)cc3C)cc2C(=O)N(C)c2ccc(C)nc21,EC50,[1],33 nM
same,IC50,[2],280 nM
same,IC50,[3],19 nM
same,EC50,[4],1.3 nM
CCN1c2ncc(CCOc3ccc(C(=O)O)cc3C)cc2C(=O)N(C)c2ccc(F)nc21,EC50,[1],14 nM
same,IC50,[2],150 nM
same,Antiviral activity,C8166 [5],27 nM
same,Antiviral activity,C8166 [6],27 nM
same,Antiviral activity,C8166 [7],3 nM
same,Antiviral activity,C8166 [8],2 nM
same,Antiviral activity,C8166 [9],4 nM
same,IC50,[3],15 nM
same,EC50,[4],1.5 nM
CCN1c2ncc(CCOc3ccc(CCC(=O)O)cc3C)cc2C(=O)N(C)c2cccnc21,EC50,[1],101 nM
same,IC50,[2],200 nM
same,Caco-2 A-B,Caco-2,4.69e-05 cm/s
same,IC50,[3],22 nM
same,EC50,[4],5.5 nM
same,half-life at 10 µM,in vitro,3.43 h
CCN1c2ncc(CCOc3ccc(CC(=O)O)cc3C)cc2C(=O)N(C)c2cccnc21,EC50,[1],139 nM
same,IC50,[2],370 nM
same,Caco-2 A-B,Caco-2,1.84e-05 cm/s
same,IC50,[3],23 nM
same,EC50,[4],12 nM
same,half-life at 10 µM,in vitro,3.6 h
CCN1c2ncc(CCOc3ccc(C(=O)O)c4ccccc34)cc2C(=O)N(C)c2cccnc21,IC50,[2],194 nM
same,IC50,[3],27 nM
CCN1c2ncc(CCOc3ccc4c(C(=O)O)cccc4c3)cc2C(=O)N(C)c2cccnc21,IC50,[2],4000 nM
same,IC50,[3],63 nM
CCN1c2ncc(CCOc3ccc4cc(C(=O)O)ccc4c3)cc2C(=O)N(C)c2cccnc21,IC50,[2],1100 nM
same,IC50,[3],14 nM
CCN1c2ncc(CCOc3ccc(C(=O)O)cc3Br)cc2C(=O)N(C)c2cccnc21,EC50,[1],35 nM
same,IC50,[2],300 nM
same,IC50,[3],18 nM
same,EC50,[4],3.2 nM
CCN1c2ncc(CCOc3ccc(C(=O)O)cc3C)cc2C(=O)N(C)c2ccc(OC)nc21,EC50,[1],15 nM
same,IC50,[2],300 nM
same,IC50,[3],15 nM
same,EC50,[4],1.9 nM
CCN1c2ncc(CCOc3ccc(C(=O)O)cc3)cc2C(=O)N(C)c2cccnc21,EC50,[1],162 nM
same,IC50,[2],4480 nM
same,IC50,[3],95 nM
same,EC50,[4],3.3 nM
same,half-life at 10 µM,in vitro,1.27 h
CCN1c2ncc(CCOc3ccc(C(=O)O)cc3C)cc2C(=O)N(C)c2cccnc21,EC50,[1],15 nM
same,IC50,[2],221 nM
same,clearance,[10],7.1 mL/min/kg
same,Antiviral activity,C8166 [5],36 nM
same,Antiviral activity,C8166 [6],172 nM
same,Antiviral activity,C8166 [7],4 nM
same,Antiviral activity,C8166 [8],5 nM
same,Antiviral activity,C8166 [9],5 nM
same,Caco-2 A-B,Caco-2,2.75e-05 cm/s
same,IC50,Cytochrome P450 3A4 [11],> 30000 nM
same,IC50,[3],17 nM
same,EC50,[4],1.6 nM
same,IC50,Cytochrome P450 1A2,> 30000 nM
same,IC50,Cytochrome P450 2D6,> 30000 nM
same,IC50,Cytochrome P450 2C19,2000 nM
same,half-life,[12],5.9 h
same,half-life,[13],11 h
same,Vd,[14],2.5 L/kg
same,Vd,[15],4.6 L/kg
same,clearance,[16],10 mL/min/kg
same,half-life,[17],1.3 h
same,clearance,[18],24 mL/min/kg
same,Vd,[19],1 L/kg
same,IC50,Cytochrome P450 3A4 [20],24000 nM
same,IC50,Cytochrome P450 2C9,10000 nM
same,half-life at 10 µM,in vitro,2.23 h
same,bioavailability,[21],115%
same,AUC,[22],20 uMh
same,bioavailability,[23],46%
same,AUC,[24],12 uMh
same,Cmax,[25],16 µM
same,bioavailability,[26],43%
same,AUC,[27],3.4 uMh
same,Cmax,[28],6.5 µM
same,Cmax,[29],1.5 µM
